Compounds with a hit are over-represented: about 1.9% of the library has one in this group of screens.
CHRM4 agonist = CHRM4 agonism in calcium assay; activation, % at 3 µM; P08173; 0.14% of 360,000 active; AID 624127; CHO-K1 hM4/Gqi5, Fluo-8 calcium fluorescence; vehicle 0%, full acetylcholine response 100%;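 active means activation above the run mean over all test wells plus 3 SD, cut at about 32% in these data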;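 further: peak over basal fluorescence ratio per well then scaled between controls; 0% = DMSO wells and 100% = acetylcholine at EC100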
Target sequence (P08173 whole entry, looked up): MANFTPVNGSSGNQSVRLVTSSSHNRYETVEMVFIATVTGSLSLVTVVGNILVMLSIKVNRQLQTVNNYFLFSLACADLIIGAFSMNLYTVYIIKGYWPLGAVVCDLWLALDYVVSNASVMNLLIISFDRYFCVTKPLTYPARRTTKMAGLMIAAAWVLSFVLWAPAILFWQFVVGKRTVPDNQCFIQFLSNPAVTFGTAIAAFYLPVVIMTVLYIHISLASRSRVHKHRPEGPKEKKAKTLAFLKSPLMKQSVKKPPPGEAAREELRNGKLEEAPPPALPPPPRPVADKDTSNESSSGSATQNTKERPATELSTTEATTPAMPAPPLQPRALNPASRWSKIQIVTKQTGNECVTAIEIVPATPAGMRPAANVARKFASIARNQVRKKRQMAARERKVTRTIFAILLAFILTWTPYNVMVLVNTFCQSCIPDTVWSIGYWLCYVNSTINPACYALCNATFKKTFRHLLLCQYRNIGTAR
CHRM5 agonist = CHRM5 agonism in calcium assay; CHO-K1 hM5 cells, Fluo-8 calcium fluorescence; 0% DMSO wells, 100% maximal acetylcholine response; activation, % at 3 µM; 0.19% of 360,000 active; AID 624037;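 active means activation above the run's mean over test compounds plus 3 SD, cut at about 23% in these data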;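 further: signal is peak over basal fluorescence ratio across the kinetic read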
M4 antag = antagonists of human muscarinic M4 receptor (CHRM4) | CHO-hM4 cells, ACh EC80, Fluo-8 calcium fluorescence | inhibition, % at 3 µM | 0.73% of 360,000 active | P08173 | AID 624125;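 active means inhibition above its plate's cutoff, the mean inhibition of sample wells plus 3 SD, cut at about 27% in these data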;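 further: 0% = acetylcholine EC80 with DMSO and 100% = DMSO without agonist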
CHRM5 PAM = potentiates acetylcholine response at human M5 receptor; CHO-K1 hM5, Fluo-8 calcium, ACh EC20 PAM; 0% = ACh EC20, 100% = ACh EC100; P08912; activation, % at 3 µM; 0.3% of 360,000 active; AID 624038;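 active means activation above the run cutoff, the mean activation of all test compounds plus 3 SD, cut at about 18% in these data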
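System – CHO-K1 hM5 cells · Compound – 3 µM, single dose · Incubation – compound preincubation 140 s before EC20 acetylcholine addition · Technique – Fluo-8 calcium fluorescence · Measure – Max/basal fluorescence ratio as % of EC20–EC100 ACh window · Benchmarks – low control EC20 acetylcholine (0%), high control EC100 acetylcholine (100%) · Replication – singlicate, one well per test compound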
M4 PAM = CHRM4 positive allosteric modulation. P08173. CHO-K1 hM4/Gqi5, Fluo-8 calcium fluorescence, ACh EC20; 0% = ACh EC20, 100% = maximal ACh. activation, % at 3 µM. 0.4% of 360,000 active. AID 624126;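 active means activation above its plate's cutoff, the mean activation of sample wells plus 3 SD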
CHRM5 antagonist = antagonists of human muscarinic M5 receptor (CHRM5); CHO-hM5 cells, Fluo-8 calcium fluorescence, ACh EC80; inhibition, % at 3 µM; 0.59% of 360,000 active; AID 624040;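 active means inhibition above a per-plate cutoff, the mean of that plate's test compounds plus 3 SD, cut at about 27% in these data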;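 further: 0% = acetylcholine EC80 with DMSO and 100% = DMSO without agonist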
An asterisk follows results filed as active; ! = not active in a repeat.

SMILES	CHRM4 agonist	CHRM5 agonist	M4 antag	CHRM5 PAM	M4 PAM	CHRM5 antagonist
COc1ccc(-c2nn(-c3ccccc3)cc2C(=O)O)cc1	1.4	2.5	-2.5	0.0	4.0	-0.4
CNc1sc(C(=O)c2ccc(F)cc2)c(N)c1-c1nc2ccccc2s1	3.4	-0.3	32.3*	-5.3	14.9	19.4
O=C(Nc1nc(-c2ccccc2)c(-c2ccccc2)o1)c1ccc(F)cc1	1.8	-1.1	-2.6	34.1*	3.3	9.2
COc1ccc2cc(C(=O)NCc3ccccc3CN3CCCC3)ccc2c1	2.2	-8.7	15.2	0.3	-8.9	4.7
O=C(COC(=O)c1ccc(F)c(S(=O)(=O)N2CCOCC2)c1)NCCc1ccccc1	1.8	1.5	-27.5	-2.0	20.6*	0.4
O=C(/C=C/c1ccc2c(c1)OCCO2)c1ccccc1	0.4	2.3	-3.7	23.8*	4.4	-13.4
CC(Sc1ccccc1)C(=O)N/N=C/c1cccnc1 (stereo unspecified)	3.6	-1.1	-10.0	3.6	3.6	1.0
CC(=O)C1=C(C)NC(SCC(=O)c2ccc(Cl)c(Cl)c2)=C(C#N)C1c1ccco1 (stereo unspecified)	7.6	1.4	-7.3	-3.5	14.3	-3.8
Oc1ccc(-c2cc(-c3ccc(O)cc3)nc(-c3ccccc3)n2)cc1	5.7	-1.0	22.6	-7.4	33.9*	16.6
COC(=O)c1cccc(NC(=O)Nc2ccc(Cl)cc2)c1	16.9	3.0	2.2	-25.9	-8.9	16.6
O=C1N/C(=N\S(=O)(=O)c2ccccc2)S/C1=C\c1cc([N+](=O)[O-])ccc1O	124.9*	44.8*	20.4	-18.4	-26.5	15.0
CC(=O)NCCC(=O)NCc1ccc(F)cc1	1.1	1.3	0.5	-9.0	22.0*	-11.8
CN(C)c1ccc(/C=C/C(=O)c2ccc3c(c2)OCO3)cc1	120.8*	75.9*	26.8*	-37.3	-21.0	25.9
CN(Cc1ccccc1)C(=O)c1ccc(NC(=O)Cc2ccc(NC(=O)C3CCCN(C(=O)CCc4ccccc4)C3)cc2)cc1 (stereo unspecified)	1.8	1.2	-2.9	-5.4	1.9	8.6
Cc1ccc(C(=O)N(Cc2ccccc2)C(C)(C)C)cc1C	-1.6	-9.4	36.6*	-19.7	-15.4	20.2
CC(C)n1nccc1N(Cc1ccc(C#N)cc1)S(=O)(=O)c1ccccc1	-0.1	-2.5	-5.1	-3.2	-4.6	10.1
CC(Oc1ccc(Cl)cc1Cl)c1nc(-c2ccc(NC(=O)c3ccccn3)cc2)no1 (stereo unspecified)	0.6	2.5	2.6	-5.3	4.1	-2.2
CCC(C)Sc1cc(-c2nc3ccccn3c2NC2CCCCC2)ccc1OC (stereo unspecified)	4.8	-4.8	54.5*!	-19.3	-9.3	14.1
Cn1c(SCc2nc3ccccc3[nH]2)nnc1-c1cnccn1	1.7	-2.4	-0.5	18.5*	-5.2	3.3
CC(=O)c1ccc2c(c1)N(CCCN(C)C)c1ccccc1S2	1.9	-0.9	33.6*	-18.4	-17.4	69.5*
COc1ccc(Cn2ccnc2)cc1[N+](=O)[O-]	0.6	-4.4	2.8	0.7	-2.1	-5.9
O/N=C/c1cccc[n+]1CCCCCC[n+]1ccccc1/C=N/O	0.2	-20.8	13.3	2.8	-8.7	2.8
CCOC(=O)N1CCN(c2ncnc3c2cnn3-c2ccc(OC)cc2)CC1	3.1	5.4	-9.8	0.0	28.3*	-9.4
NNC(=O)c1csc(Cc2c(Cl)sc3ccc(Cl)cc23)n1	0.0	-3.5	0.1	-2.5	-0.9	3.9
O=C(NCCc1ccc(Cl)cc1)C1CCCO1 (stereo unspecified)	0.3	-10.1	97.2*	-23.0	-19.3	60.5*
SMILES	CHRM4 agonist	CHRM5 agonist	M4 antag	CHRM5 PAM	M4 PAM	CHRM5 antagonist
CN(C(=O)CN1C(=O)S/C(=C\c2ccc(Cl)cc2)C1=O)C1CCS(=O)(=O)C1 (stereo unspecified)	2.5	-2.9	-20.6	1.2	16.6*	-7.5
CC(C)C[C@H]1CNC(=O)C(=O)N1CC1CCN(CCc2ccccc2)CC1	-0.2	-0.1	9.4	-2.2	-2.9	9.4
COCCNc1nc(NCc2ccccc2OC)c2sccc2n1	13.9	2.3	-16.4	-9.6	-1.0	4.1
CN(C)CC/C=C1/c2cc(F)ccc2Sc2ccc(Cl)cc21	4.5	-18.9	96.5*	-29.4	-16.0	99.4*
O=C(Nc1ccccc1C(=O)O)c1cc(S(=O)(=O)N2CCCCCC2)ccc1Cl	-2.0	0.4	-0.8	5.9	15.0	-7.3
Cn1c(=O)c2[nH]c(-c3ccc(S(=O)(=O)O)cc3)nc2n(C)c1=O	0.8	67.9*	-0.8	-20.1	-4.1	-0.8
O=C(Nc1ccc2c(c1)OCCO2)C(c1ccnc2ccccc12)N1CCN(c2ccc(C(F)(F)F)cn2)CC1 (stereo unspecified)	2.6	13.9	0.0	15.0	-2.2	7.7
COc1ccccc1C(CC(=O)c1ccccc1)C(=O)c1ccccc1 (stereo unspecified)	14.2	4.8	27.4*	-14.2	-11.0	8.6
O=C(NCCc1ccccc1)C(=O)c1cn(CC(=O)N2CCCC2)c2ccccc12	4.7	-3.1	5.2	-9.7	7.0	27.3*
O=C(CNC(=O)c1ccc(Br)o1)NNC(=O)c1ccccc1O	-0.1	1.1	-5.7	0.4	2.6	7.4
CCOC(=O)C(=N/O)/C(C)=N/NC(=O)C(=O)Nc1ccc(Cl)cc1	13.0	4.4	6.0	-20.2	-8.9	27.3*
Cc1ccc(Sc2c([N+](=O)[O-])c(C)nn2C)cc1	-0.4	-20.0	62.9*	-32.6	-63.0	27.8*
O=C(N[C@@H](Cc1ccccc1)C(=O)NCc1ccc(F)cc1)C1CCNCC1	0.6	-5.1	-6.5	1.1	1.1	5.7
CN(C)CCC=C1c2ccccc2C=Cc2ccccc21	5.3	-0.1	99.4*	-17.9	-18.6	98.7*
Cc1ccsc1/C=N/NC(=O)c1nnn(-c2nonc2N)c1-c1ccc2c(c1)OCO2	4.0	6.7	2.6	6.1	8.5	-5.7
Cc1cccc(N(C)S(=O)(=O)c2cc3c(cc2C)n(C)c(=O)c(=O)n3C)c1	4.3	-1.9	-1.3	-4.1	-7.4	6.2
Cc1ccc(Nc2c(-c3ccc(N4CCOCC4)cc3)nc3cnccn23)cc1	0.0	7.0	10.2	19.3*	11.3	-11.6
CCCC(=O)NC1=C(Cl)C(=O)c2ccccc2C1=O	12.0	19.6	61.4*	0.9	-8.4	31.5*
CCc1ccc(N=C2NC(=O)/C(=C/c3cc(OC)c(O)c(OC)c3)S2)cc1	17.5	23.8*	17.8	-12.0	-8.1	12.8
O=C(O)c1ccc(N/N=C/c2cccc(C(F)(F)F)c2)cc1	0.2	-1.6	6.0	-5.2	-4.4	28.6*

Bioassay records from PubChem.
